Bioassay records (PubChem)
LMPTP block – LMPTP phosphatase inhibitors, primary screen, biochemical, fluorescence intensity, uHTS; recombinant LMPTP-A, OMFP fluorogenic substrate; Low molecular weight phosphotyrosine protein phosphatase (Homo sapiens), P24666; inhibition, % at 20 µM; AID 651560, 2012; hit rate 0.22% among 360,000;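 active = compounds that cut the enzyme signal by at least half of the control window in the single-dose screen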
Target sequence (P24666 whole entry, looked up): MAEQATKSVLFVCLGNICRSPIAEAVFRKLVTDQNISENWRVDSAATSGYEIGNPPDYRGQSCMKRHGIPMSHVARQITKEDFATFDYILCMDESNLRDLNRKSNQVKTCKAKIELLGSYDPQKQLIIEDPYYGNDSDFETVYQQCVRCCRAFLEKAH
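Test system: LMPTP-A phosphatase enzyme; input: 0.625 nM LMPTP-A final; reagent: OMFP substrate, 400 µM final; compound dosing: 20 µM single dose, 3% DMSO; incubation: 50 min dark incubation at room temperature; measured by: endpoint fluorescence intensity from OMFP dephosphorylation; measure: % inhibition relative to no-enzyme and uninhibited control wells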
STEP inh – STEP phosphatase inhibitors, primary screen, biochemical, fluorescence intensity, uHTS; Tyrosine-protein phosphatase non-receptor type 5 (Homo sapiens), P54829; recombinant STEP, OMFP fluorogenic substrate; inhibition, % at 20 µM; hit rate 0.25% among 360,000;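 active = inhibition at 20 µM, scaled per plate between control wells, above about 37%, limit read from the data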
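Also added – OMFP at 25 µM · Test system – STEP tyrosine phosphatase · Technique – FITC-channel fluorescence of OMFP product · Schedule – 20 min at room temperature, dark · Evaluation – control-normalized % inhibition with plate pattern correction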
DNMT1 block – human DNMT1 methyltransferase inhibitors, primary screen, biochemical, molecular beacon, fluorescence, HinP1I cleavage, uHTS | inhibition (reported as % activation of signal), % at 10 µM | hit rate 0.83% among 360,000 | DNA (cytosine-5)-methyltransferase 1 (Homo sapiens), P26358; in the data active = inhibition above about 50%
SUMO1 PPI mod – modulators of SUMO1 protein-protein interactions, primary screen, biochemical, uHTS; SUMO1 binding to a labelled peptide, TR-FRET, 1 h; hit rate 0.33% among 360,000; inhibition, % at 20 µM; Small ubiquitin-related modifier 1 (Homo sapiens), P63165; in the data active = inhibition above about 37%
Target sequence (P63165 whole entry, looked up): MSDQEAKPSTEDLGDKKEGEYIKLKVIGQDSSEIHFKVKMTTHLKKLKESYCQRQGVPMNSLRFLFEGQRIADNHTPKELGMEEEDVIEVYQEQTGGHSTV
Scp1 inh – Scp-1 phosphatase inhibitors, primary screen, biochemical, colorimetric, uHTS; Carboxy-terminal domain RNA polymerase II polypeptide A small phosphatase 1 (Homo …; Recombinant Scp1, phosphopeptide, malachite green phosphate absorbance; AID 493091, 2011; hit rate 0.88% among 340,000; inhibition, % at 20 µM;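 active = inhibition above about 50% at 20 µM, limit read from the data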
Target sequence (Q9GZU7 76-261 limits assumed): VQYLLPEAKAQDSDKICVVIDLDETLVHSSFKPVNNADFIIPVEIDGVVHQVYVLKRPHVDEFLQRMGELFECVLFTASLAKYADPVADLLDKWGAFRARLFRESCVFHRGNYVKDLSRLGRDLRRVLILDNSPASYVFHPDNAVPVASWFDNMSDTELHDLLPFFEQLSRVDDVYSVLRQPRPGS
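Material – SCP-1 phosphatase catalytic domain, residues 76-261 · Buffer or medium – Acidic Tris acetate buffer with magnesium and detergent · Also added – Phospho 17-mer peptide substrate · Compound – single 20 µM dose, 1% DMSO · Times – 45 min room-temperature reaction, 5 min colour, 30 min stabiliser · Technique – Phosphate-binding colour reagent, absorbance read at 630 nm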
SUMO HTRF inh – inhibitors of in vitro SUMOylation cascade, primary screen, biochemical, HTRF, uHTS; SUMO-conjugating enzyme UBC9 (Homo sapiens), P63279; HTRF SUMOylation assay, SAE1/SAE2 + UBC9; inhibition, % at 35 µM; hit rate 0.36% among 290,000; in the data active = inhibition above about 50%, passing the limit was not always enough
Target sequence (P63279 whole entry, looked up): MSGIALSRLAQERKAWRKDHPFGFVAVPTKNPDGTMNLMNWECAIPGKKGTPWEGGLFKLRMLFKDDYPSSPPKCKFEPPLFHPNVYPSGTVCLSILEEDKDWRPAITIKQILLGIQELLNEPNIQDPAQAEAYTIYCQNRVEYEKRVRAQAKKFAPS
DNMT1 interf DR – spectral interference with molecular beacon fluorescence, dose response, artefact control for DNMT1 inhibitor project, biochemical, fluorescent molecular beacon; shares compounds with DNMT1 block; spectral interference counter-screen; IC50, µM; 200 tested, under 10 active; AID 602382, 2012; call rule not given here
DNMT1 inh conf – DNMT1 methyltransferase inhibitor retest, confirmation, biochemical, molecular beacon, fluorescence, single concentration | shares compounds with DNMT1 block | DNMT1 molecular beacon HinP1I cleavage | hit rate 8% among 2,300 | inhibition, % at 10 µM;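 active = average inhibition of at least 30% in the single-concentration confirmation test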
DNMT1 interf – shows spectral interference in the DNMT1 beacon assay. shares compounds with DNMT1 block. DNMT1 molecular beacon spectral interference counterscreen, fluorescence 485/520. activation (fluorescence interference), % at 10 µM. hit rate 1% among 2,300. AID 602387;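 active = activation of at least 30% at 10 µM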;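 note: DNMT1 catalytic domain with a HinP1I cleavage step and a FAM/dabcyl DNA beacon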
Of the large screens only hits and unclear results are named; the others gave an inactive call (follow-up assays come after a bar, where shown). Compounds with a hit are over-represented: about 1.9% of the library has one in this group of screens.

Cc1cccc(CN2CCN(C3CN(CCc4ccccc4)S(=O)(=O)C3)CC2)c1 (stereo not drawn)	none (no result: Scp1 inh, SUMO HTRF inh)
O=C(Nc1ccccc1C(=O)O)c1ccc2c(c1)C(=O)N(c1cccc([N+](=O)[O-])c1)C2=O	none
CC1CC(NC(=O)/C=C/C(=O)O)CC(C)(C)C1 (stereo not drawn)	none
CCc1cc(CNC(=O)CC2C(=O)NCCN2Cc2c(F)cccc2Cl)on1 (stereo not drawn)	none
COc1cc2c(cc1CNC[C@H]1O[C@@H](n3cnc4c(N)ncnc43)[C@H](O)[C@@H]1O)OCO2	none (no result: SUMO HTRF inh)
O=C1c2oc3ccc(Cl)cc3c(=O)c2C(c2cccc(Br)c2)N1CCO (stereo not drawn)	DNMT1 block 61.2 | DNMT1 inh conf inactive | DNMT1 interf inactive
CC(=O)OCCCNc1cc(SCc2ccco2)c2nonc2c1[N+](=O)[O-]	none
O=C1CNC(=O)/C1=C\N1CCCCC1	none
CCOC(=O)C1C(=O)CC(=O)CC1CC(C)SCC (stereo not drawn)	DNMT1 block 79 | DNMT1 inh conf inactive | DNMT1 interf inactive
O=C1N=C(N2CCOCC2)S/C1=C\c1cccnc1	none
S=c1[nH]nc(-c2ccncc2)n1/N=C/c1cn(-c2ccccc2)nc1-c1ccc(Cl)cc1	DNMT1 block 75 (no result: SUMO HTRF inh) | DNMT1 inh conf inactive | DNMT1 interf inactive
O=C(N/N=C/c1ccco1)c1cccc(N2CCCC2=O)c1	none
O=C(NCCCN1CCCC1=O)Nc1ccccc1Cl	none
O=C1N=C(N2CCOCC2)SC1=Cc1ccco1	DNMT1 block 81 (no result: SUMO HTRF inh) | DNMT1 inh conf inactive | DNMT1 interf inactive
CCOC(=O)c1c(NC(=O)COC(=O)Cn2c(C)nc3ccccc32)sc2c1CCCC2	DNMT1 block 65.0 | DNMT1 inh conf inactive | DNMT1 interf inactive
CC(C)c1cccc(C(C)C)c1NC(=O)CN1C(=O)NC2(CCCC2)C1=O	none
CC1(C)Oc2c(ccc(O)c2CN2CCOCC2)C2=C1CCCC2	none (no result: SUMO HTRF inh)
CCNc1ccc(Br)cc(C(=O)/C=C/c2ccccc2Cl)c1=O	DNMT1 block 76.9 (no result: SUMO HTRF inh) | DNMT1 inh conf inactive | DNMT1 interf inactive
CC(=O)N1N=C(c2ccccc2)CC1c1ccccc1 (stereo not drawn)	DNMT1 block 88.1 | DNMT1 inh conf inactive | DNMT1 interf inactive
CCCC(=O)NC(c1ccc(Cl)cc1)c1ccc2cccnc2c1O (stereo not drawn)	none
CCOC(=O)c1c(NC(=O)C2CC(Cl)=CCC2C(=O)O)sc2c1CC(C)(C)OC2 (stereo not drawn)	none
O=[N+]([O-])c1ccc(COc2cccc(CNc3ccc(Br)cc3)c2)cc1	DNMT1 block 71 | DNMT1 inh conf inactive | DNMT1 interf inactive
Cn1c(=O)c2[nH]c(N3CCN(c4ccccn4)CC3)nc2n(C)c1=O	none (no result: LMPTP block, STEP inh, DNMT1 block, SUMO1 PPI mod, Scp1 inh)
CN(/N=C/c1cccnc1)C1=NS(=O)(=O)c2ccccc21	none
COc1cc(/C=C2\SC(=O)N(c3ccc(Cl)cc3)C2=O)cc([N+](=O)[O-])c1O	LMPTP block 84.2, STEP inh 97.0, DNMT1 block 86.1, SUMO1 PPI mod 105.5, Scp1 inh 54.9, SUMO HTRF inh 95.4 | DNMT1 inh conf inactive | DNMT1 interf inactive
O=S(=O)(Nc1c(S(=O)(=O)c2ccccc2)c2nc3ccccc3nc2n1C1CCCCC1)c1ccccc1	DNMT1 block 66.8, SUMO1 PPI mod 49.7, SUMO HTRF inh 98.9 | DNMT1 interf DR inactive | DNMT1 inh conf 46.5 | DNMT1 interf inactive
N#Cc1cc(Cl)c(N2CCOCC2)cc1C#N	none
COCCCn1c2nc3ccccc3nc2c2c(=O)n(-c3ccccc3OC)cnc21	none
O=C(c1ccccc1)N1N=C(c2ccccc2)CC1c1cccs1 (stereo not drawn)	DNMT1 block 89.3 | DNMT1 inh conf inactive | DNMT1 interf inactive
CSc1cc(C)n(-c2ccccc2)c(=S)c1C(C)=O	none
COc1ccc(CCNC(=O)CC(=O)N/N=C\c2ccc(OCC(N)=O)cc2)cc1OC	none (no result: Scp1 inh, SUMO HTRF inh)
Cc1cccc(C)c1-n1nnnc1C(c1cc2ccccc2o1)N1CCN(C/C=C/c2ccccc2)CC1 (stereo not drawn)	DNMT1 block 63 (no result: Scp1 inh, SUMO HTRF inh) | DNMT1 inh conf inactive | DNMT1 interf inactive
CCn1c(SCC(=O)NC(=O)NCc2ccco2)nc2sc(C)c(C)c2c1=O	DNMT1 block 77.9, SUMO1 PPI mod 50.4 | DNMT1 inh conf inactive | DNMT1 interf inactive
CC(=O)c1ccc(NC(=O)CSc2ccc(-c3ccc(-n4cccn4)cc3)nn2)cc1	DNMT1 block 71.2 (no result: SUMO HTRF inh) | DNMT1 inh conf inactive | DNMT1 interf inactive
O=C(OCc1ccccc1)N1Cc2ccnnc2CC1c1ccccc1Br (stereo not drawn)	none (no result: Scp1 inh, SUMO HTRF inh)
Cc1ccc(NS(=O)(=O)c2ccc3c(c2)NC(=O)C(C)C(=O)N3)c(Cl)c1 (stereo not drawn)	none
COC(=O)c1ccccc1NC(=O)c1cc(-c2cccs2)on1	DNMT1 block 56 | DNMT1 inh conf inactive | DNMT1 interf inactive
COc1ccc(/C(C)=N/Nc2ccc(C(=O)O)cc2)c(OC)c1	DNMT1 block 55.8 | DNMT1 inh conf inactive | DNMT1 interf inactive
C=C1CCN(C(CC(C)C)C(=O)OC)S(=O)(=O)c2ccccc21 (stereo not drawn)	none
COc1ccccc1-c1sc2ccccc2c1-c1ccc2c(c1)OCO2	none
COc1ccc(-c2sc3ccccc3c2-c2ccc(OCCN(C)C)cc2)cc1	none (no result: SUMO HTRF inh)
OCCCc1cn(-c2ccccc2)c2ccccc12	none
O=C1NC2c3c(I)sc(I)c3C(=O)C2O1 (stereo not drawn)	none (no result: SUMO HTRF inh)
Cc1cccc2c(N=NC(=O)c3ccc(NS(=O)(=O)c4cccs4)cc3)c(O)[nH]c12	DNMT1 block 87 (no result: SUMO HTRF inh) | DNMT1 inh conf inactive | DNMT1 interf inactive
O=S(=O)(NCc1csc(-c2cccnc2)n1)c1ccc(Br)cc1	none
COc1ccc(NC(=O)C2Cc3c(-c4cccc(C(N)=O)c4)ccnc3O2)cc1 (stereo not drawn)	DNMT1 block 55 (no result: Scp1 inh, SUMO HTRF inh) | DNMT1 inh conf inactive | DNMT1 interf inactive
